These results are taken from ChEMBL document CHEMBL1156205, “Synthesis and antibacterial activity of new 9-O-arylpropenyloxime ketolides” (2010).

Converted amounts (≈) assume the structure as drawn.

Common to all, as to format: functional
Test [1] concerns Streptococcus pyogenes. Briefly: Antibacterial activity against Streptococcus pyogenes isolate 2 by agar dilution method. In a few lines: (§1)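 MIC measured by agar dilution on Mueller–Hinton agar. Strains were a reference culture and clinically isolated strains. The pneumococcal isolates were penicillin-susceptible clinical isolates.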
(In general: Agar dilution tests growth on a series of plates holding different concentrations.)

Test [2] concerns Streptococcus pneumoniae. Briefly: Antibacterial activity against Streptococcus pneumoniae ATCC 49619 by agar dilution method. The settings on record: ATCC49619. In a few lines:
(§2)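 MIC determined by agar dilution on Mueller–Hinton agar against reference strains.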

Test [3] has as its system Staphylococcus aureus. In words: Antibacterial activity against methicillin-susceptible Staphylococcus aureus ATCC 29213 by agar dilution method. In a few lines: as §2
Test [4] concerns Streptococcus pyogenes. Briefly: Antibacterial activity against Streptococcus pyogenes ATCC 8668 by agar dilution method. An outline of the steps:
as §1

Test [5] relates to Staphylococcus aureus. In words: Antibacterial activity against methicillin-resistant Staphylococcus aureus 1 by agar dilution method. An outline of the steps:
(§3)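 MIC determined by agar dilution on Mueller–Hinton agar against clinical strains of methicillin-resistant S. aureus.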

Test [6] has as its system Staphylococcus aureus. Briefly: Antibacterial activity against methicillin-resistant Staphylococcus aureus 2 by agar dilution method. In a few lines: as §3
The subject of test [7] is Staphylococcus aureus. In words: Antibacterial activity against methicillin-susceptible Staphylococcus aureus isolate 1 by agar dilution method. An outline of the steps: (§4)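 MIC determined by agar dilution on Mueller–Hinton agar against clinically isolated methicillin-susceptible S. aureus.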
In test [8] the test system is Streptococcus pyogenes. Briefly: Antibacterial activity against Streptococcus pyogenes isolate 1 by agar dilution method. An outline of the steps: as §1
Test [9] deals with Streptococcus pneumoniae. In words: Antibacterial activity against penicillin intermediate-resistant Streptococcus pneumoniae isolate I2 by agar dilution method. An outline of the steps: (§5)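 MIC determined by agar dilution on Mueller–Hinton agar against clinically isolated penicillin-intermediate-resistant S. pneumoniae.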
The test system of test [10] is Staphylococcus aureus. In words: Antibacterial activity against methicillin-susceptible Staphylococcus aureus isolate 2 by agar dilution method. An outline of the steps:
as §4

Test [11] concerns Staphylococcus aureus. In words: Antibacterial activity against methicillin-resistant Staphylococcus aureus 3 by agar dilution method. In a few lines: as §3
Test [12] deals with Streptococcus pneumoniae. In words: Antibacterial activity against penicillin intermediate-resistant Streptococcus pneumoniae isolate I1 by agar dilution method. An outline of the steps: as §5
The subject of test [13] is Streptococcus pneumoniae. In words: Antibacterial activity against penicillin-susceptible Streptococcus pneumoniae isolate S1 by agar dilution method. In a few lines:
as §1

The test system of test [14] is Streptococcus pyogenes. Briefly: Antibacterial activity against Streptococcus pyogenes isolate 3 by agar dilution method. An outline of the steps: as §1
The test system of test [15] is Staphylococcus aureus. Briefly: Antibacterial activity against methicillin-susceptible Staphylococcus aureus isolate 3 by agar dilution method. An outline of the steps:
as §4

Test [16] deals with Streptococcus pneumoniae. Briefly: Antibacterial activity against penicillin-susceptible Streptococcus pneumoniae isolate S2 by agar dilution method. In a few lines: as §1
Test [17] deals with Streptococcus pneumoniae. Briefly: Antibacterial activity against penicillin intermediate-resistant Streptococcus pneumoniae isolate I3 by agar dilution method. An outline of the steps:
as §5

For orientation: MIC means the smallest concentration in the dilution series that meets the test's criterion for growth inhibition. A higher MIC goes with weaker potency. In the case of `CC[C@H]1OC(=O)[C@H](C)C(=O)[C@H](C)[C@@H](O[C@@H]2O[C@H](C)C[C@H](N(C)C)[C@H]2O)[C@](C)(OC)C[C@@H](C)/C(=N\OC/C=C/c2cnc3ccccc3c2)[C@H](C)[C@@H](O)[C@]1(C)O`, the MIC in test [1] is 0.06 µg/mL (≈ 0.0779 µM); in test [2], 0.06 µg/mL (≈ 0.0779 µM); in [3] it was 0.25 µg/mL (≈ 0.325 µM); in test [4], 0.06 µg/mL (≈ 0.0779 µM); in [5], 128 µg/mL (≈ 166 µM); in test [6], 128 µg/mL (≈ 166 µM). Also, the MIC in test [7] came to 0.25 µg/mL (≈ 0.325 µM); in test [8] it was 0.06 µg/mL (≈ 0.0779 µM); in test [9], 0.06 µg/mL (≈ 0.0779 µM); in test [10], 0.25 µg/mL (≈ 0.325 µM); in test [11] it was 0.25 µg/mL (≈ 0.325 µM); in [12], 64 µg/mL (≈ 83.1 µM). Moreover, the MIC was found to be 0.06 µg/mL (≈ 0.0779 µM) in test [13]; 0.06 µg/mL (≈ 0.0779 µM) in test [14]; 0.25 µg/mL (≈ 0.325 µM) in test [15]; 0.06 µg/mL (≈ 0.0779 µM) in [16]; 4 µg/mL (≈ 5.19 µM) in [17].

On to `CC[C@H]1OC(=O)[C@H](C)C(=O)[C@H](C)[C@@H](O[C@@H]2O[C@H](C)C[C@H](N(C)C)[C@H]2O)[C@](C)(OC)C[C@@H](C)/C(=N\OC/C=C/c2cncc3ccccc23)[C@H](C)[C@@H](O)[C@]1(C)O`, for which the minimum inhibitory concentration (MIC) in [1] worked out at 0.25 µg/mL (≈ 0.325 µM); in test [2] it was 0.25 µg/mL (≈ 0.325 µM); in [3] it was 1 µg/mL (≈ 1.3 µM); in [4], 0.25 µg/mL (≈ 0.325 µM); in test [5], 128 µg/mL (≈ 166 µM); in [6], 128 µg/mL (≈ 166 µM). The MIC in test [7] is 1 µg/mL (≈ 1.3 µM); in test [8], 0.06 µg/mL (≈ 0.0779 µM); in test [9], 0.5 µg/mL (≈ 0.649 µM); in test [10], 0.5 µg/mL (≈ 0.649 µM); in test [11] it was 0.5 µg/mL (≈ 0.649 µM); in test [12] it was 32 µg/mL (≈ 41.6 µM). Besides, the MIC turned out to be 0.25 µg/mL (≈ 0.325 µM) in test [13]; 0.25 µg/mL (≈ 0.325 µM) in test [14]; 0.5 µg/mL (≈ 0.649 µM) in test [15]; 0.25 µg/mL (≈ 0.325 µM) in test [16]; 1 µg/mL (≈ 1.3 µM) in test [17].

With `CC[C@H]1OC(=O)[C@H](C)C(=O)[C@H](C)[C@@H](O[C@@H]2O[C@H](C)C[C@H](N(C)C)[C@H]2O)[C@](C)(OC)C[C@@H](C)/C(=N\OC/C=C/c2cncnc2)[C@H](C)[C@@H](O)[C@]1(C)O`, the MIC in [1] was 0.25 µg/mL (≈ 0.347 µM); in test [2], 0.25 µg/mL (≈ 0.347 µM); in test [3], 0.5 µg/mL (≈ 0.694 µM); in test [4] it was 0.25 µg/mL (≈ 0.347 µM); in test [5], 128 µg/mL (≈ 178 µM); in test [6] it was 128 µg/mL (≈ 178 µM). In addition, the MIC is 0.5 µg/mL (≈ 0.694 µM) in test [7]; 0.06 µg/mL (≈ 0.0832 µM) in [8]; 0.5 µg/mL (≈ 0.694 µM) in test [9]; 0.5 µg/mL (≈ 0.694 µM) in [10]; 0.5 µg/mL (≈ 0.694 µM) in test [11]; 128 µg/mL (≈ 178 µM) in test [12]. The MIC in test [13] was found to be 0.125 µg/mL (≈ 0.173 µM); in test [14] it was 0.25 µg/mL (≈ 0.347 µM); in test [15], 0.5 µg/mL (≈ 0.694 µM); in [16] it was 0.125 µg/mL (≈ 0.173 µM); in test [17] it was 1 µg/mL (≈ 1.39 µM).
